Several values for one entry are separate records, joined by “and”; a condition that tells them apart may be missing. Identical values can stand only once.
How the values were obtained:
Cavia porcellus [1] = species on record: Cavia porcellus; assay: Concentration required to prolong the effective refractory period (ERP) by 25% in isolated guinea pig left atria; type: functional
Method in brief: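 Isolated guinea pig left atria were studied by the extrastimulus technique. The molar concentration raising ERP by 25% (ED25) was determined. Values are the mean of two similar determinations, ±4%.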

Cavia porcellus [2] = species on record: Cavia porcellus; assay: The degree of cardiac depression produced by a concentration of 10 E-4 M was determined in guinea pig; type: functional
Method in brief: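 Cardiac depression was measured at 10⁻⁴ M in the isolated guinea pig left atrial preparation and taken as an index of class I activity.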

Cavia porcellus [3] = species on record: Cavia porcellus; assay: Action potential duration (APD90) repolarization in guinea pig right papillary muscle was determined at concentration 5 x 10E-9 M; type: functional, Muscle tissue
Method in brief: (§1)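 Isolated guinea pig right papillary muscle exposed to the concentration given in each line. Action potential duration was read at 50% and 90% repolarization, and phase 0 maximum rate of depolarization (MRD) was also recorded. Values are means ± SD of 30 or 31 observations from three preparations, compared with control by t test.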

[4] = Oral bioavailability in dog; type: ADME, organism-based, Canis lupus familiaris; settings: in vivo
Cavia porcellus [5] = species on record: Cavia porcellus; assay: Action potential duration (APD50) repolarization in guinea pig right papillary muscle was determined at concentration 2 x 10E-5 M; type: functional, Muscle tissue; method in brief: as §1
Cavia porcellus [6] = species on record: Cavia porcellus; assay: Action potential duration (APD90) repolarization in guinea pig right papillary muscle was determined at concentration 10E-6 M; type: functional, Muscle tissue; method in brief: as §1
Cavia porcellus [7] = species on record: Cavia porcellus; assay: Action potential duration (APD50) repolarization in guinea pig right papillary muscle was determined at concentration 5 x 10E-8 M; type: functional, Muscle tissue; method in brief: as §1
Cavia porcellus [8] = species on record: Cavia porcellus; assay: Maximum rate of depolarization (MRD) during phase 0 in guinea pig right papillary muscle was determined at concentration 5 x 10E-9 M; type: functional, Muscle tissue; method in brief: as §1
Cavia porcellus [9] = species on record: Cavia porcellus; assay: Action potential duration (APD50) repolarization in guinea pig right papillary muscle was determined at concentration 10E-6 M; type: functional, Muscle tissue; method in brief: as §1
Cavia porcellus [10] = species on record: Cavia porcellus; assay: Maximum rate of depolarization (MRD) during phase 0 in guinea pig right papillary muscle was determined at concentration 5 x 10E-8 M; type: functional, Muscle tissue; method in brief: as §1
Cavia porcellus [11] = species on record: Cavia porcellus; assay: Maximum rate of depolarization (MRD) during phase 0 in guinea pig right papillary muscle was determined at concentration 10E-6 M; type: functional, Muscle tissue; method in brief: as §1
Cavia porcellus [12] = species on record: Cavia porcellus; assay: Action potential duration (APD50) repolarization in guinea pig right papillary muscle was determined at concentration 5 x 10E-9 M; type: functional, Muscle tissue; method in brief: as §1
Cavia porcellus [13] = species on record: Cavia porcellus; assay: Maximum rate of depolarization (MRD) during phase 0 in guinea pig right papillary muscle was determined at concentration 2 x 10E-5 M; type: functional, Muscle tissue; method in brief: as §1
[14] = Distribution coefficient at pH 7.4; type: physicochemical; settings: octanol/water
[15] = Oral bioavailability in man; type: ADME, organism-based; settings: human, in vivo
Cavia porcellus [16] = species on record: Cavia porcellus; assay: Action potential duration (APD90) repolarization in guinea pig right papillary muscle was determined at concentration 5 x 10E-8 M; type: functional, Muscle tissue; method in brief: as §1

| Structure (SMILES) | ED25 (Cavia porcellus [1]) [µM] | Cardiac depression (Cavia porcellus [2]) [%] | further results |
| --- | --- | --- | --- |
| CN(CCOc1ccc(CC(N)=O)cc1)CCc1ccc(NS(C)(=O)=O)cc1 | 10 | 7 | – |
| COC(=O)c1ccc(OCCN(C)CCc2ccc(NS(C)(=O)=O)cc2)cc1 | 4.1 | 47 | – |
| CN(CCOc1ccc(C(N)=O)cc1)CCc1ccc(NS(C)(=O)=O)cc1 | 1.5 | 7 | – |
| CN(CCSc1ccc(NS(C)(=O)=O)cc1)CCc1ccc(NS(C)(=O)=O)cc1 | 0.3 | 21 | – |
| CN(CCCCc1ccc(NS(C)(=O)=O)cc1)CCc1ccc(NS(C)(=O)=O)cc1 | 67 | 32 | – |
| CN(CCOc1cccc(C(N)=O)c1)CCc1ccc(NS(C)(=O)=O)cc1 | 0.82 | 3 | – |
| CN(CCOC(c1ccccc1)c1ccc(NS(C)(=O)=O)cc1)CCc1ccc(NS(C)(=O)=O)cc1 (configuration not stated) | 12 | 35 | – |
| CN(CCOc1cccc(NS(C)(=O)=O)c1)CCc1ccc(NS(C)(=O)=O)cc1 | 3 | 9 | – |
| CN(CCCc1ccc(NS(C)(=O)=O)cc1)CCc1ccc(NS(C)(=O)=O)cc1 | 2.7 | 23 | – |
| CN(CCOc1ccc(S(N)(=O)=O)cc1)CCc1ccc(NS(C)(=O)=O)cc1 | 2.2 | 7 | – |
| CCN(CC)C(=O)c1ccc(OCCN(C)CCc2ccc(NS(C)(=O)=O)cc2)cc1 | 32 | 9 | – |
| CN(CCOc1ccc(NS(C)(=O)=O)cc1Cl)CCc1ccc(NS(C)(=O)=O)cc1 | 18 | 16 | – |
| CN(CCc1ccc(NS(C)(=O)=O)cc1)CCc1ccc(NS(C)(=O)=O)cc1 | 2 | 20 | – |
| Cc1ccc(NS(C)(=O)=O)c(OCCN(C)CCc2ccc(NS(C)(=O)=O)cc2)c1.Cl | 17 | 24 | – |
| CN(CCCCOc1ccc(NS(C)(=O)=O)cc1)CCc1ccc(NS(C)(=O)=O)cc1.Cl | 40 | 23 | – |
| Cc1ccc(OCCN(C)CCc2ccc(NS(C)(=O)=O)cc2)c(C(N)=O)c1.Cl | 1 | 22 | – |
| CNC(=O)Nc1ccc(OCCN(C)CCc2ccc(NS(C)(=O)=O)cc2)cc1.Cl | 70 | 0 | – |
| CN(CCOc1ccccc1NS(C)(=O)=O)CCc1ccc(NS(C)(=O)=O)cc1.Cl | 2.5 | 19 | – |
| CN(CCOc1ccc(C(F)(F)F)cc1)CCc1ccc(NS(C)(=O)=O)cc1.Cl | 90 | 30 | – |
| CNC(=O)c1ccc(OCCN(C)CCc2ccc(NS(C)(=O)=O)cc2)cc1.Cl | 1.5 | 5 | – |
| CN(CCCOc1ccc(NS(C)(=O)=O)cc1)CCc1ccc(NS(C)(=O)=O)cc1.Cl | 20 | 44 | – |
| CN(CCOc1ccc(C(=O)N2CCOCC2)cc1)CCc1ccc(NS(C)(=O)=O)cc1.Cl | 20 | 15 | – |
| CN(CCOc1ccc(NS(C)(=O)=O)cc1)CCc1ccc(NS(C)(=O)=O)cc1 [DOFETILIDE] | 0.13 | 0 | APD90 (Cavia porcellus [3]): <209 ms and <273 ms; bioavailability [4]: 72%; APD50 (Cavia porcellus [5]): 209 ms; APD90 (Cavia porcellus [6]): 288 ms; APD50 (Cavia porcellus [7]): 197 ms; MRD (Cavia porcellus [8]): 261 V s-1; APD50 (Cavia porcellus [9]): 223 ms; MRD (Cavia porcellus [10]): 273 V s-1; MRD (Cavia porcellus [11]): 269 V s-1; APD50 (Cavia porcellus [12]): 170 ms; MRD (Cavia porcellus [13]): 273 V s-1; logD [14]: 0.96; bioavailability [15]: 100%; APD90 (Cavia porcellus [16]): 246 ms |
| CC(C)NCC(O)c1ccc(NS(C)(=O)=O)cc1 (configuration not stated) [SOTALOL] | 200 | 5 | – |

Source: ChEMBL document CHEMBL1124739, “Selective class III antiarrhythmic agents. 1 Bis(arylalkyl)amines” (J Med Chem, 1990)
